The results in this text go back to ChEMBL document CHEMBL1155876 (J Med Chem, 2008).

Series [1] deals with T1, Aurora kinase A (Homo sapiens, UniProt O14965).
T1 sequence (O14965 whole entry): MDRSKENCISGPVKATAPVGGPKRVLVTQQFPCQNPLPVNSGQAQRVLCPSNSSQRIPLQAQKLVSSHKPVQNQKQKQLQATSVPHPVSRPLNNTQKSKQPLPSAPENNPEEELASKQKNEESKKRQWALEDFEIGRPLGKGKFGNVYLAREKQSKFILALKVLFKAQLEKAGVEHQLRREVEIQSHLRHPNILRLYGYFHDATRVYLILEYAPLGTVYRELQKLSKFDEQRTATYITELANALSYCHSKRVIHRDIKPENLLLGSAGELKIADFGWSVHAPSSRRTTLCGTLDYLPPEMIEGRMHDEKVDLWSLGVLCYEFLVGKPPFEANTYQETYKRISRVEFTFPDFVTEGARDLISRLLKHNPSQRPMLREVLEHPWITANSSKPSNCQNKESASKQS
Briefly: Inhibition of Aurora A.

Another series concerns HT-29. Nature of the series: Antiproliferative activity against human HT29 cells. The series is classed as functional, cell-based. The method, boiled down:
(§1)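 HCT116, HT29 or MCF7 cells were seeded on day 0 in 1:1 Ham's F12/DMEM-high glucose with 10% FBS and 2 mM L-glutamine, then kept overnight at 37 °C in 5% CO2. On day 1, inhibitor in DMSO, diluted 20-fold in serum- and glutamine-free medium, was added. Viability was read on day 4 as total ATP by CellTiter-Glo luminescence.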

A further series concerns MCF7. Briefly: Antiproliferative activity against human MCF7 cells. The series is classed as functional, cell-based. The method in brief:
as §1

Series [2] has as its target T2, Aurora kinase B (Homo sapiens, UniProt Q96GD4). Nature of the series: Inhibition of Aurora B.
A short description of series [3]: Cmax in CD1 mouse at 30 mg/kg, po. The series is classed as ADME, organism-based. Details: dose 30 mg/kg, route oral. To be noted: in vivo.
Series [4] can be described thus: AUClast in CD1 mouse at 30 mg/kg, po. The series is classed as ADME, organism-based. Details: time 0 - last, dose 30 mg/kg, route oral. The following applies: plasma.
For series [5], the target named is Serine/threonine-protein kinase Chk1 (Homo sapiens, UniProt O14757). Nature of the series: Inhibition of Chk1.
Chain of Serine/threonine-protein kinase Chk1 (O14757 whole entry): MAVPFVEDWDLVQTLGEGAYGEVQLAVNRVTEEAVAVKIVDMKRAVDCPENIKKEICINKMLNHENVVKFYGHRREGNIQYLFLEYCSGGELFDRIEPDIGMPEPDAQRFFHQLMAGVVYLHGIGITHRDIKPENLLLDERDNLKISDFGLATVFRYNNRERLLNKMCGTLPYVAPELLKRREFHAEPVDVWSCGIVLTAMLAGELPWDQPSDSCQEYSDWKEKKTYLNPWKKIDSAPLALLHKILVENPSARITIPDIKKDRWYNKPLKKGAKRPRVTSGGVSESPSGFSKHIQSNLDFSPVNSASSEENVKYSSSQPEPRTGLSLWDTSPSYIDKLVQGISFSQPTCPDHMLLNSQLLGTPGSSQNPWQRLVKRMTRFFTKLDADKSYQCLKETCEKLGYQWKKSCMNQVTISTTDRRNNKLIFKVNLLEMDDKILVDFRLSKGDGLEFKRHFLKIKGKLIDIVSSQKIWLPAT
In series [6] the target is T1, Aurora kinase A. Briefly: Inhibition of Aurora A in human HCT cells assessed as loss of autophosphorylation of Aurora A. The series is classed as cell-based.
In series [7] the target is T2, Aurora kinase B. Nature of the series: Inhibition of Aurora B assessed as loss of phospho histone H3 in human […] cells. The series is classed as cell-based.
In series [8] the target is T2, Aurora kinase B. Briefly: Inhibition of Aurora B assessed as loss of phospho histone H3 in human HCT cells. The series is classed as cell-based.
The target in series [9] is Cyclin-dependent kinase 2 (Homo sapiens, UniProt P24941). Briefly: Inhibition of CDK2/CyclinA.
Series [10] deals with Receptor-type tyrosine-protein kinase FLT3 (Homo sapiens, UniProt P36888). Briefly: Inhibition of Flt3.
Chain of Receptor-type tyrosine-protein kinase FLT3 (P36888 whole entry): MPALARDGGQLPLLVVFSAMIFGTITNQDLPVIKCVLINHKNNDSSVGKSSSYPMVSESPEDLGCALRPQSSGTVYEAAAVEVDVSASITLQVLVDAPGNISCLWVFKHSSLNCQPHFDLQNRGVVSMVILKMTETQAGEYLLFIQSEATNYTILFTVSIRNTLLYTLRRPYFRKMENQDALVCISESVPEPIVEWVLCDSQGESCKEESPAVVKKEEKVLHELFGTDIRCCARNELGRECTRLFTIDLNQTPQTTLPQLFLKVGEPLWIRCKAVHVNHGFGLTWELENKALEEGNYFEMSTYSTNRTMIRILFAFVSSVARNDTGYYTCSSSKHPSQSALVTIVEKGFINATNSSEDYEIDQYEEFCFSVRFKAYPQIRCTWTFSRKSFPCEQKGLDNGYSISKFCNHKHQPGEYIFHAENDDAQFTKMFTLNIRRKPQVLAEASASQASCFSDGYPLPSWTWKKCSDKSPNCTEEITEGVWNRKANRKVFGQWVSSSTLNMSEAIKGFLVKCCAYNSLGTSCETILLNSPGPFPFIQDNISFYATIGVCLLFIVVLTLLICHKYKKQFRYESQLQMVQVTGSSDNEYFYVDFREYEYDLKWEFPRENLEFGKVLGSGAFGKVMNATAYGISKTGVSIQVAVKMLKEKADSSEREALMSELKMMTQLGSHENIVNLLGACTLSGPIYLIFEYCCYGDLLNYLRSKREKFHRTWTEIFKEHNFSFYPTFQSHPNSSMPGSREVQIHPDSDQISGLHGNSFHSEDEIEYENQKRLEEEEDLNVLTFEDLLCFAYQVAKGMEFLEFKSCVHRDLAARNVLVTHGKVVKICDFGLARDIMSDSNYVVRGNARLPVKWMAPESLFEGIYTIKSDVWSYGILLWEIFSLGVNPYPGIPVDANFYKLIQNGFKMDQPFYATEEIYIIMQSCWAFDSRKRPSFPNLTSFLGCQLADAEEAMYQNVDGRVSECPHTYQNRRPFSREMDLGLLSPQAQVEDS
Series [11] addresses Glycogen synthase kinase-3 beta (Homo sapiens, UniProt P49841). Nature of the series: Inhibition of GSK3-beta.
Series [12] deals with Vascular endothelial growth factor receptor 2 (Homo sapiens, UniProt P35968). Nature of the series: Inhibition of KDR.
Chain of Vascular endothelial growth factor receptor 2 (P35968 whole entry): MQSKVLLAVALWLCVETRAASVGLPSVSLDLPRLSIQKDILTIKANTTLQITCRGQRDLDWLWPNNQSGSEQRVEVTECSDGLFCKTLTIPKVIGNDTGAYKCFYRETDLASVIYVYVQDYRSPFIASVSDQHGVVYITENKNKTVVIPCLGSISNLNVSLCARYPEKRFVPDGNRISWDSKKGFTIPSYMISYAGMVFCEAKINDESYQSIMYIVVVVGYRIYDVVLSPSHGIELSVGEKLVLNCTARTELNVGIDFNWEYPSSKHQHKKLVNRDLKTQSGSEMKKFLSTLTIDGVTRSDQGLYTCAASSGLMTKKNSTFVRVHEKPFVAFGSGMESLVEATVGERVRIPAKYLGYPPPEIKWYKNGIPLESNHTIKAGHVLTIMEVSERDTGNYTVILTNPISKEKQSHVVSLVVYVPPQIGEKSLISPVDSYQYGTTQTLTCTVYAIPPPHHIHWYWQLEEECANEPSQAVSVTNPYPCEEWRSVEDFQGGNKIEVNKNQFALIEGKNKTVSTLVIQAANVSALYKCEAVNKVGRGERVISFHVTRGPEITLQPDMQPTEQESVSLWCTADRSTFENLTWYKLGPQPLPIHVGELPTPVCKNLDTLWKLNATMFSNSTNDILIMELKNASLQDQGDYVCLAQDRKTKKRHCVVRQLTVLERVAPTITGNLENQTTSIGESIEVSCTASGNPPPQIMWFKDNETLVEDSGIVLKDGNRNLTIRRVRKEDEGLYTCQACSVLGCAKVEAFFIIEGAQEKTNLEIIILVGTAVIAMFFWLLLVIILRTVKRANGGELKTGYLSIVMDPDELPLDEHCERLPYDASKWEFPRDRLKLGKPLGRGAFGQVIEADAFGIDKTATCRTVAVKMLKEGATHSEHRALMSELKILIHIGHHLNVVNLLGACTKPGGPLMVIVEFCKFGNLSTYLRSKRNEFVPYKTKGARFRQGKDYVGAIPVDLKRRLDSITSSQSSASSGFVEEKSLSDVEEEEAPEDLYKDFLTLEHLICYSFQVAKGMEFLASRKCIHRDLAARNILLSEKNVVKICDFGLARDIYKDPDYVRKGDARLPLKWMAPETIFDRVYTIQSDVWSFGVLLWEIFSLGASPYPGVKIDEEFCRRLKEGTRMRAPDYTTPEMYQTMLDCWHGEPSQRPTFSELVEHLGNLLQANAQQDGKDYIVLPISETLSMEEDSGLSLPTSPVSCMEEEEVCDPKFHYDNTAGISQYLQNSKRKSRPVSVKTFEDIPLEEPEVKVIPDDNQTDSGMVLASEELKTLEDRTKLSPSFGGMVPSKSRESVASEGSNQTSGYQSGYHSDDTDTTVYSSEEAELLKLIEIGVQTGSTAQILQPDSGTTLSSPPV
Series [13] concerns the target Proto-oncogene tyrosine-protein kinase Src (Homo sapiens, UniProt P12931). Nature of the series: Inhibition of Src.
Series [14] concerns Mus musculus. Nature of the series: Toxicity in athymic mouse xenografted with human HCT116 cells assessed as loss of body weight at 10 mg/kg, po qd. The following applies: in vivo. Details: dose 10 mg/kg, route oral. The series is classed as organism-based, HCT-116. The method in brief:
(§2)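 Female athymic nude mice, 5 × 10^6 HCT-116 cells injected subcutaneously in the right flank. At a mean tumor volume of ~150 mm3, mice were randomized to groups (N = 10). Oral QD dosing at 0, 1, 2.5, 5 or 10 mg/kg as a suspension in 20% HP-β-cyclodextrin (100 µL). Three mice per group were taken for PD after 2 days; the rest were dosed for 21 days. Body weight was followed, with euthanasia at 20% weight loss.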
On the technique in general: Xenograft models place foreign cells or tissue in a host animal.

Series [15] has as its system Mus musculus. Nature of the series: Toxicity in athymic mouse xenografted with human HCT116 cells assessed as bone marrow depletion at 10 mg/kg, po qd. The series is classed as organism-based, HCT-116. Details: dose 10 mg/kg, route oral. The following applies: in vivo. The method in brief:
as §2

Series [16] can be described thus: Clearance in CD1 mouse 1 mg/kg, iv. Further details: dose 1 mg/kg, route intravenous. The following applies: in vivo. The series is classed as ADME, organism-based. The method, boiled down:
(§3)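 A single 1 mg/kg iv dose was given. Vehicles: CD-1 mice (female, 3 per time point), 5% DMSO/5% Cremophor; SD rats (male, 3 per route), 80% PEG; beagles (male, 3 per route), 60% PEG. PK parameters were calculated from averaged serum levels (N = 3).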

The test system of series [17] is Mus musculus. Nature of the series: Oral bioavailability in CD1 mouse 5 mg/kg. To be noted: in vivo. The series is classed as ADME, organism-based. The method in brief:
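Female CD-1 mice, three per time point. Oral dose 5 mg/kg as a solution in 80% polyethylene glycol; iv reference dose 1 mg/kg as a solution in 5% DMSO, 5% Cremophor. PK parameters calculated from mean serum levels (N = 3).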

A short description of series [18]: Clearance in Sprague-Dawley rat 1 mg/kg, iv. The series is classed as ADME, organism-based. Further details: dose 1 mg/kg, route intravenous. To be noted: in vivo. The method in brief:
as §3

Series [19] is described as follows: Oral bioavailability in Sprague-Dawley rat 5 mg/kg. The series is classed as ADME, organism-based. To be noted: in vivo. The method, boiled down:
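Male Sprague-Dawley rats, three per route. Oral dose 5 mg/kg as a solution in 80% PEG; iv dose 1 mg/kg, also as an 80% PEG solution. PK parameters calculated from averaged serum levels (N = 3).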

The nature of series [20]: Oral bioavailability in Beagle dog 5 mg/kg. The series is classed as ADME, organism-based, Canis lupus familiaris. To be noted: in vivo. The method in brief:
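Three male beagles per route. Oral dose 5 mg/kg given as a solution in 80% PEG; iv comparator 1 mg/kg delivered in 60% PEG. Mean serum concentrations (N = 3) used to derive PK parameters.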

A short description of series [21]: Clearance in Beagle dog 1 mg/kg, iv. The series is classed as ADME, organism-based, Canis lupus familiaris. Details: dose 1 mg/kg, route intravenous. The following applies: in vivo. The method, boiled down: as §3
Series [22] relates to Mus musculus. Briefly: Toxicity in athymic mouse xenografted with human HCT116 cells assessed as gastrointestinal hypocellularity at 10 mg/kg, po qd. To be noted: in vivo.
The next series concerns HCT-116. Nature of the series: Antiproliferative activity against human HCT116 cells.

By pIC50 is commonly meant the negative decadic logarithm of the IC50, by convention in mol/L. One may read the Cmax as the highest concentration seen after dosing. Broadly, the AUC(0-t) is exposure summed from dosing to a finite time, without extrapolation to infinity. For orientation: clearance means a measure of how efficiently the substance is removed, as volume per time. A higher clearance goes with efficient removal. By bioavailability is commonly meant the share of a dose that reaches the circulation, judged against a reference dose that is usually intravenous. A low value points to little systemic uptake.

pIC50: −log10 of the molar value.

T2 sequence (Q96GD4 whole entry): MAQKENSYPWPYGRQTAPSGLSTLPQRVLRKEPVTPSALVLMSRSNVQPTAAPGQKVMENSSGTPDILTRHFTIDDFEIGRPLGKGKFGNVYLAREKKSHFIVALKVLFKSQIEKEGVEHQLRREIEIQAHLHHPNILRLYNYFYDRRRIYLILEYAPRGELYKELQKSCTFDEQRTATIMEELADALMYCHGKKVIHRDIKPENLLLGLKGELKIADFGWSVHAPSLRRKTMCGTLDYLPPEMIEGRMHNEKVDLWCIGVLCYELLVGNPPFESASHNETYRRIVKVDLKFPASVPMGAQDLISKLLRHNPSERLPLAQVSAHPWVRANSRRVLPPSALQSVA
Chain of Glycogen synthase kinase-3 beta (P49841 whole entry): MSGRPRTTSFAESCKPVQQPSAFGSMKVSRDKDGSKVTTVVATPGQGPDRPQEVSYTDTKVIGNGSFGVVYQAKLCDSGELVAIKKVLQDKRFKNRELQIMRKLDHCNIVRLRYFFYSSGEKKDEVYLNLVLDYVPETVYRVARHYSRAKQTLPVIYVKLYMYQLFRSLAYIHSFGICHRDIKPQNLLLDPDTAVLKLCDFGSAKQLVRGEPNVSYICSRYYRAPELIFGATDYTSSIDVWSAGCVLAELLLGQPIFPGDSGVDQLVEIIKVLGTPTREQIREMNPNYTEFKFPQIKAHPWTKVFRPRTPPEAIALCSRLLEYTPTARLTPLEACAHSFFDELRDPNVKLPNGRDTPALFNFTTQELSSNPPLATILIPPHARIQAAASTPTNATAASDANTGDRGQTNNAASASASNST
Chain of Proto-oncogene tyrosine-protein kinase Src (P12931 2-536 limits assumed): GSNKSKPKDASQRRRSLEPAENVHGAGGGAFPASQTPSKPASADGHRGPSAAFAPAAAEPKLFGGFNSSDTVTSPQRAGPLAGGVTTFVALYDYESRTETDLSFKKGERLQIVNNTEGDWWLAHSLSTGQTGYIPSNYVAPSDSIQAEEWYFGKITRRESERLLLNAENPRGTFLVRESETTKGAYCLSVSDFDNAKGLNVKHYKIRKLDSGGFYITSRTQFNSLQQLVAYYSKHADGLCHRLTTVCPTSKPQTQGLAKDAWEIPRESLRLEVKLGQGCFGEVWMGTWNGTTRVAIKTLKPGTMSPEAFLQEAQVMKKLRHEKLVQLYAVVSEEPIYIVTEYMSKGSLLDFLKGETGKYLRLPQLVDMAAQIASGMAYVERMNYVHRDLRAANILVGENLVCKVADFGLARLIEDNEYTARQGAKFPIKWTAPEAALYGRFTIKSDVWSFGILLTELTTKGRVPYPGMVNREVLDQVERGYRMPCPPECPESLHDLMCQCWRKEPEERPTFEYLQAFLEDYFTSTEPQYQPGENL

For `Cc1[nH]nc2c1CCCc1c-2[nH]c2cc3c(cc12)NC(=O)C3(C)C`, the pIC50 on Aurora kinase A [1] was 8.70; in the series with HT-29 it was 7.52; in the series on MCF7, 7.00.
In the case of `Cc1cc(-c2cc3ccccc3[nH]2)n[nH]1`, the pIC50 against Aurora kinase A [1] was 5.96; at Aurora kinase B [2], 6.29.
For the compound `Cc1[nH]nc2c1CCCc1c-2[nH]c2cc3c(cc12)C(C)(C)C(=O)N3`, the pIC50 was 7.14 against Aurora kinase A [1], 7.07 against Aurora kinase B [2], 5.59 in the series on HT-29 and 5.82 with MCF7.
Regarding `Cc1cc(-c2nc3cc4c(cc3[nH]2)NC(=O)C4(C)C)n[nH]1`, the pIC50 was 6.74 against Aurora kinase A [1] and 6.82 against Aurora kinase B [2]. The compound further had a Cmax in series [3] of 0.88 µM. For the same compound, the AUC(0-t) in [4] is 1.5 µM·h.
As to `Cc1[nH]nc2c1CCc1c-2[nH]c2ccccc12`, the pIC50 against Aurora kinase A [1] is 7.29; on Aurora kinase B [2] it was 6.66; in the series on HT-29 it was < 4.70; with MCF7, 5.35.
Consider `CCN1C(=O)C(C)(C)c2cc3[nH]c4c(c3cc21)CCCc1c-4n[nH]c1C`, for which the pIC50 was 7.07 in series [5]; 8.30 at Aurora kinase B [2]; 6.80 at Aurora kinase A [6]; 7.00 on Aurora kinase B [7]; 6.51 at Aurora kinase B [8]; 4.82 in series [9]. Besides, the pIC50 was 8.70 in [10], 5.11 in [11], 7.92 in [12] and 6.60 in [13]. Further, the Activity result with Mus musculus [14], with Mus musculus [15] and in the series on Mus musculus [22] was “Toxic” in each case. Further, the clearance in series [16] was found to be 25 mL/min/kg; in [18], 22 mL/min/kg; in [21], 34 mL/min/kg. In the series with Mus musculus [17], this compound showed an F of 178%. Also, the bioavailability in [19] is 97%; in series [20], 56%.
Take `Cc1cc(Nc2cc(N3CCN(C)CC3)nc(Sc3ccc(NC(=O)C4CC4)cc3)n2)n[nH]1` [TOZASERTIB]: the values for the pIC50 in the series with HT-29, with MCF7 and in the series with HCT-116 were 6.82, 7.32 and 7.28, respectively.
Turning to `OCc1[nH]nc2c1CCc1c-2[nH]c2ccccc12`, the pIC50 on Aurora kinase A [1] is 6.47.
`CCOC(=O)c1[nH]nc2c1CCc1c-2[nH]c2ccccc12`: the pIC50 at Aurora kinase A [1] is 5.24.
In the case of `Cc1[nH]nc2c1Cc1c-2[nH]c2ccccc12`, the pIC50 against Aurora kinase A [1] was 6.06; against Aurora kinase B [2] it was 6.06; in the series with HT-29, < 4.70; in the series on MCF7 it was < 4.70.
Take `Cc1[nH]nc2c1CCCC1c3ccccc3NC21` (stereo not given): the pIC50 at Aurora kinase A [1] is 7.38; at Aurora kinase B [2], 7.66; in the series on HT-29, 5.59; in the series with MCF7 it was 6.17.
`c1ccc2c3c([nH]c2c1)-c1n[nH]cc1CC3` had a pIC50 on Aurora kinase A [1] of 6.52.
The same measure, in the same setting: the value for `c1ccc2c3c([nH]c2c1)-c1n[nH]c(C2CC2)c1CC3` was 6.96.
Regarding `CCN1C(=O)C(C)(C)c2cc3nc(-c4cc(C)[nH]n4)[nH]c3cc21`, the pIC50 against Aurora kinase A [1] is 7.16; against Aurora kinase B [2] it was 6.89. This compound returned a Cmax in series [3] of 51 µM. Moreover, the AUC(0-t) in series [4] was 180 µM·h.
